Reference: ChEMBL document CHEMBL1795297, “Design, synthesis and molecular docking studies of novel triazole as antifungal agent” (2011)
Converted amounts (≈) assume the structure as drawn.

Experiments:
Type in all cases: functional
Candida albicans [1] = experiment: Antifungal activity against Candida albicans ATCC Y0109 after 24 hrs by micro-broth dilution method; details: ATCC Y0109, 24 h
How it was run: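 ATCC quality-control strain, tested in every assay. NCCLS M27-A2 broth microdilution. Compounds were dissolved in DMSO, serially diluted in growth medium, inoculated and incubated at 35 °C, with growth read at 24 h. MIC80 is the first well with about 80% growth reduction relative to the drug-free control. Each test was run three times and the mean of replicates taken.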

Candida parapsilosis = experiment: Antifungal activity against Candida parapsilosis clinical isolate by micro-broth dilution method; details: Lodderomyces parapsilosis
How it was run: (§1)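 Clinical isolate. MIC by broth microdilution following the NCCLS M27-A2 reference method for yeasts. Compounds were dissolved in DMSO, serially diluted in growth medium, inoculated and incubated at 35 °C. MIC80 is the first well with about 80% less growth than the drug-free well. Each test was run three times and the mean of replicates reported.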

Candida tropicalis = experiment: Antifungal activity against Candida tropicalis clinical isolate by micro-broth dilution method; how it was run: as §1
Cryptococcus neoformans = experiment: Antifungal activity against Cryptococcus neoformans ATCC BLS108 after 72 hrs by micro-broth dilution method; details: ATCC BLS108, 72 h
How it was run: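 Quality-control ATCC strain included in each assay. Microbroth dilution per NCCLS M27-A2. DMSO-dissolved compounds were serially diluted in growth medium, inoculated and held at 35 °C, with MIC read at 72 h. MIC80 is the first well showing about 80% growth reduction versus the drug-free well. Tests were done in triplicate and the mean reported.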

Trichophyton rubrum = experiment: Antifungal activity against Trichophyton rubrum clinical isolate by micro-broth dilution method; how it was run: as §1
[2] = Antifungal activity against Fonsecaea compacta clinical isolate by micro-broth dilution method; how it was run: as §1
Nannizzia gypsea = experiment: Antifungal activity against Microsporum gypseum clinical isolate by micro-broth dilution method; how it was run: as §1
Aspergillus fumigatus = experiment: Antifungal activity against Aspergillus fumigatus clinical isolate by micro-broth dilution method; how it was run: as §1
Candida albicans [3] = experiment: Ratio of voriconazole MIC80 to compound MIC80 for Candida albicans ATCC Y0109

For CCCCCCC(=O)Nc1ccc(N2CCN(CC(O)(Cn3cncn3)c3ccc(F)cc3F)CC2)c(C(F)(F)F)c1 (stereo unspecified), which MIC80 (Candida albicans [1]) is on record?
The MIC80 was 1 µg/mL (≈ 1.68 µM).

What about the MIC80 (Candida parapsilosis) of the same compound?
Its MIC80 is 4 µg/mL (≈ 6.73 µM).

What about the MIC80 (Candida tropicalis) of the same compound?
Its MIC80 is 4 µg/mL (≈ 6.73 µM).

And the MIC80 (Cryptococcus neoformans)?
The MIC80 was 1 µg/mL (≈ 1.68 µM).

And the MIC80 (Trichophyton rubrum)?
Its MIC80 is 4 µg/mL (≈ 6.73 µM).

And the MIC80 [2]?
Its MIC80 is 16 µg/mL (≈ 26.9 µM).

And the MIC80 (Nannizzia gypsea)?
The MIC80 was 4 µg/mL (≈ 6.73 µM).

And the MIC80 (Aspergillus fumigatus)?
The MIC80 was over 64 µg/mL.

What does the source list for OC(Cn1cncn1)(Cn1cncn1)c1ccc(F)cc1F [FLUCONAZOLE]?
MIC80 (Candida albicans [1]): 4 µg/mL (≈ 13.1 µM); MIC80 (Candida parapsilosis): 1 µg/mL (≈ 3.27 µM); MIC80 (Candida tropicalis): 1 µg/mL (≈ 3.27 µM); MIC80 (Cryptococcus neoformans): 1 µg/mL (≈ 3.27 µM); MIC80 (Trichophyton rubrum): 0.25 µg/mL (≈ 0.816 µM); MIC80 [2]: 16 µg/mL (≈ 52.2 µM); MIC80 (Nannizzia gypsea): 0.25 µg/mL (≈ 0.816 µM); MIC80 (Aspergillus fumigatus): 64 µg/mL (≈ 209 µM)

For O=C(/C=C/c1ccccc1)Nc1ccc(N2CCN(CC(O)(Cn3cncn3)c3ccc(F)cc3F)CC2)c(C(F)(F)F)c1 (stereo unspecified), which MIC80 (Candida albicans [1]) is on record?
The MIC80 was 0.00097 µg/mL (≈ 0.00158 µM).

What about the MIC80 (Cryptococcus neoformans) of the same compound?
The MIC80 was 0.25 µg/mL (≈ 0.408 µM).

What about the MIC80 (Aspergillus fumigatus) of the same compound?
The MIC80 was 4 µg/mL (≈ 6.53 µM).

And the Ratio (Candida albicans [3])?
The Ratio was 16.

Which results are given for CCCCC(=O)Nc1ccc(N2CCN(CC(O)(Cn3cncn3)c3ccc(F)cc3F)CC2)c(C(F)(F)F)c1 (stereo unspecified)?
MIC80 (Candida albicans [1]): 1 µg/mL (≈ 1.76 µM); MIC80 (Candida parapsilosis): 0.25 µg/mL (≈ 0.441 µM); MIC80 (Candida tropicalis): 1 µg/mL (≈ 1.76 µM); MIC80 (Cryptococcus neoformans): 4 µg/mL (≈ 7.06 µM); MIC80 (Trichophyton rubrum): 4 µg/mL (≈ 7.06 µM); MIC80 [2]: 4 µg/mL (≈ 7.06 µM); MIC80 (Nannizzia gypsea): 4 µg/mL (≈ 7.06 µM); MIC80 (Aspergillus fumigatus): > 64 µg/mL

Which MIC80 (Candida albicans [1]) does the source give for O=C(Nc1ccc(N2CCN(CC(O)(Cn3cncn3)c3ccc(F)cc3F)CC2)c(C(F)(F)F)c1)c1ccc(F)cc1 (stereo unspecified) here?
Its MIC80 is 4 µg/mL (≈ 6.62 µM).

And the MIC80 (Candida parapsilosis)?
Its MIC80 is 0.25 µg/mL (≈ 0.414 µM).

What about the MIC80 (Candida tropicalis) of the same compound?
The MIC80 was 1 µg/mL (≈ 1.65 µM).

And the MIC80 (Cryptococcus neoformans)?
Its MIC80 is 16 µg/mL (≈ 26.5 µM).

What about the MIC80 (Trichophyton rubrum) of the same compound?
The MIC80 was 4 µg/mL (≈ 6.62 µM).

What about the MIC80 [2] of the same compound?
The MIC80 was 4 µg/mL (≈ 6.62 µM).

What about the MIC80 (Nannizzia gypsea) of the same compound?
Its MIC80 is 1 µg/mL (≈ 1.65 µM).

And the MIC80 (Aspergillus fumigatus)?
Its MIC80 is 4 µg/mL (≈ 6.62 µM).
